In paper PMC8959088 (Journal of the American Chemical Society, 2022) one finds Ki data, which are given here for 1 substance.

The term pKi denotes −log10 of the Ki, conventionally taken in molar units. Low values mean a large Ki, high ones a small Ki.

This assay deals with KIX domain of p300/CBP (KIX–MLL interaction) (Mus musculus, UniProt P45481). Briefly: competition fluorescence polarization assay, inhibition of KIX–MLL interaction. Type of assay: binding. The essentials:
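Competition fluorescence polarization format: test peptidomimetic competes with fluorescently labeled MLL peptide for KIX, and Ki is derived from the competition data.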
Background: Fluorescence polarisation rises when a labelled molecule tumbles more slowly, as on binding a larger partner.

pKi: −log10 of the molar value.

Sequence of KIX domain of p300/CBP (KIX–MLL interaction) (P45481 586-665 limits assumed): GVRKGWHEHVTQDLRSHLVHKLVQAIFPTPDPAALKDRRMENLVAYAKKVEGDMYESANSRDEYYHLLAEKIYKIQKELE

Substance “Ac-SDIMDFVLKNTP-NH2 [MLL^847–858, Ac-SDIMDFVLKNTP-NH2]” had a pKi below 3.00.
